Laboratory results from ChEMBL document CHEMBL3593217, “Synthesis and bioactivity of a Goralatide analog with antileukemic activity” (Bioorg Med Chem, 2015).
Active and inactive are the calls of the source. The rule behind the calls is not given here. Peptide text beside a SMILES is read from it. * marks the point of attachment. Cbz = O=C(OCc1ccccc1)*; OBn = c1ccc(CO*)cc1; OtBu = CC(C)(C)O*; tBu = CC(C)(C)*

Assays:
[1] = test system: U-251; assay: Cytotoxicity against human U251 cells assessed as reduction of clonogenicity at 10 uM after 1 to 2 weeks by crystal violet staining; assay type: functional, cell-based
Summary of the method: (§1)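 Clonogenic survival: 1000 cells plated per well, then grown with or without peptide for 1–2 weeks before colonies were scored. Peptide stock was 25 mM in DMSO.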

[2] = test system: HEK-293T; assay: Cytotoxicity against human 293T cells assessed as reduction of clonogenicity at 10 uM after 1 to 2 weeks by crystal violet staining; assay type: cell-based; summary of the method: as §1
[3] = test system: HL-60; assay: Cytotoxicity against human HL60 cells assessed as cell viability at 1 to 100 uM after 24 hrs by MTT assay; assay type: functional, cell-based
Summary of the method: (§2)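 Cells exposed to peptide at a range of concentrations for 24 h, with DMSO as negative control. Tetrazolium (MTS-type) viability reagent added, then 1–2 h at 37 °C. Read-out is OD at 490 nm. Run in triplicate; significance by Student's t-test against untreated and DMSO-treated cells. Peptide stock was 25 mM in DMSO, stored at −20 °C.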

[4] = test system: NALM-6; assay: Cytotoxicity against human NALM6 cells assessed as cell viability at 1 to 100 uM after 24 hrs by MTT assay; assay type: functional, cell-based; summary of the method: as §2
[5] = test system: HEL; assay: Cytotoxicity against human HEL cells assessed as cell viability at 1 to 100 uM after 24 hrs by MTT assay; assay type: functional, cell-based; summary of the method: as §2
[6] = test system: HL-60; assay: Cytotoxicity against human HL60 cells assessed as cell viability after 24 hrs by MTT assay; assay type: functional, cell-based; summary of the method: as §2
[7] = test system: HUVEC; assay: Cytotoxicity against human HUVEC cells assessed as cell viability after 24 hrs by MTT assay; assay type: cell-based; summary of the method: as §2
[8] = Chemical stability of the compound in DMSO after 7 days; assay type: physicochemical; conditions: 168 h
Summary of the method: (§3)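 Peptide kept in organic solvent (DMSO, CDCl₃ or MeOH) and watched for decomposition, read at 12 h and at 7 days.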

[9] = Chemical stability of the compound in CDCl3 after 7 days; assay type: physicochemical; conditions: 168 h; summary of the method: as §3
[10] = Chemical stability of the compound in MeOH after 7 days; assay type: physicochemical; conditions: 168 h; summary of the method: as §3
[11] = Half life in human plasma; assay type: ADME, cell-free
[12] = test system: HL-60; assay: Cytotoxicity against human HL60 cells assessed as cell viability at 50 uM after 24 hrs by MTT assay; assay type: functional, cell-based; summary of the method: as §2
[13] = test system: NALM-6; assay: Cytotoxicity against human NALM6 cells assessed as cell viability at 50 uM after 24 hrs by MTT assay; assay type: functional, cell-based; summary of the method: as §2
[14] = test system: HEL; assay: Cytotoxicity against human HEL cells assessed as cell viability at 50 uM after 24 hrs by MTT assay; assay type: functional, cell-based; summary of the method: as §2
[15] = Chemical stability of the compound in DMSO after 12 hrs; assay type: physicochemical; summary of the method: as §3
[16] = Chemical stability of the compound in CDCl3 after 12 hrs; assay type: physicochemical; summary of the method: as §3
[17] = Chemical stability of the compound in MeOH after 12 hrs; assay type: physicochemical; summary of the method: as §3

Stability [8] | Stability [9] | Stability [10] | half-life [11] [min] | Stability [15] | Stability [16] | Stability [17] | SMILES | Activity [1] | Activity [2] | Activity [3] | Activity [4] | Activity [5] | Activity [6] | Activity [7] | inhibition [12] | inhibition [13] | inhibition [14]
Stable | Stable | Stable | – | – | – | – | CC(=O)N[C@@H](COC(C)(C)C)C(=O)N[C@@H](CC(=O)OC(C)(C)C)C(=O)N[C@@H](CCCCNC(=O)OCc1ccccc1)C(=O)N1CCC[C@H]1C(=O)OCc1ccccc1 (Ac-S(tBu)D(OtBu)K(Cbz)P-OBn) | Active | Toxic | Active | Active | Active | Dose-dependent effect | Dose-dependent effect | – | – | –
– | – | – | 4.5 | Unstable | Unstable | Unstable | CC(=O)N[C@@H](CO)C(=O)N[C@@H](CC(=O)O)C(=O)N[C@@H](CCCCN)C(=O)N1CCC[C@H]1C(=O)O [GORALATIDE] (Ac-SDKP-OH) | – | – | – | – | – | – | – | inactive | inactive | inactive
